Results as given in ChEMBL document CHEMBL4028917, “(+)-Methyl (1R,2S)-2-{[4-(4-Chlorophenyl)-4-hydroxypiperidin-1-yl]methyl}-1-phenylcyclopropanecarboxylate [(+)-MR200] Derivatives as Potent and Selective Sigma Receptor Ligands: Stereochemistry and Pharmacological Properties” (J Med Chem, 2018).
pKi: −log10 of the molar value. In brackets after ≈: the same amount, converted by molar mass. Activity calls are given as the source filed them. The calls are words filed in the database; no cut-off is given here.

Assays:
Cavia porcellus = species: Cavia porcellus; assay: Selectivity index, ratio of Ki for sigma2 receptor in guinea pig brain membrane […]; type: cell membranes
[1] = Displacement of [3H]-(+)-DTG from sigma2 receptor in guinea pig brain membrane after 120 mins by liquid scintillation counting method; type: cell membranes, Cavia porcellus
Mus musculus [2] = assay: (§1) Antinociceptive activity in CD1 mouse model of mechanical nociception assessed as increase in morphine-induced struggle response latency at 16 to 32 mg/kg, sc administered 30 mins before behavioral evaluation by paw pressure test; type: functional, organism-based
Procedure, shortened: (§2)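 Female CD1 mice (25–30 g) in the paw pressure test. A 450 g blunt cone was pressed on the dorsal hindpaw until a struggle response, and latency (s) was recorded. Each hindpaw was tested twice, alternately, 1 min apart. Morphine (4 mg/kg) or HPMC vehicle was given s.c. 30 min before testing. Test drugs were given s.c. in HPMC 5 min before morphine. Mean ± SEM, 6–8 animals; one-way ANOVA with Bonferroni.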

Mus musculus [3] = assay: Antinociceptive activity in sc dosed CD1 mouse model of mechanical nociception assessed as increase in morphine-induced struggle response latency administered 30 mins before behavioral evaluation by paw pressure test; type: functional, organism-based; procedure, shortened: as §2
Mus musculus [4] = assay: as §1, with “at” for “at 16 to”, “evaluation co-treated with 32 mg/kg, sc prototypical sigma1 receptor agonist PRE-084 administered 5 min before injection of morphine” for “evaluation”; type: functional, organism-based; procedure, shortened: as §2
[5] = biological target: Sigma non-opioid intracellular receptor 1 (Cavia porcellus, UniProt Q60492); assay: Displacement of [3H]-(+)-pentazocine from sigma1 receptor in guinea pig brain membrane after 150 mins by liquid scintillation counting method; type: cell membranes
Sequence of Sigma non-opioid intracellular receptor 1 (Q60492 whole entry): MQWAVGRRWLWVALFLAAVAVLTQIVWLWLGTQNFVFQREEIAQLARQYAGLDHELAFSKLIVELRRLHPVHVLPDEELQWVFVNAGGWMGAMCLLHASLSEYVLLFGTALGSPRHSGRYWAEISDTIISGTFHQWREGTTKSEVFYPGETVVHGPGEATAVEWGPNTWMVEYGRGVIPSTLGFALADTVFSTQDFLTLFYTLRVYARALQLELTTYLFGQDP

Mus musculus [6] = assay: Antinociceptive activity in CD1 mouse model of mechanical nociception assessed as effect on struggle response latency at 32 mg/kg, sc administered 30 mins before behavioral evaluation by paw pressure test; type: functional, organism-based; procedure, shortened: as §2
Mus musculus [7] = assay: Antinociceptive activity in CD1 mouse model of mechanical nociception assessed as effect on struggle response latency at 4 mg/kg, sc administered 30 mins before behavioral evaluation by paw pressure test; type: functional, organism-based
Procedure, shortened: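 Female CD1 mice (25–30 g). Paw pressure test: a blunt cone applied 450 g to the dorsal hindpaw until a struggle response; latency (s) recorded. Each hindpaw was tested twice, alternately, at 1 min intervals. Morphine or HPMC vehicle was given s.c. 30 min before testing. Values are the mean ± SEM of both hindpaws from 6–8 animals; one-way ANOVA with Bonferroni test.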

D(1A) dopamine receptor = D(1A) dopamine receptor (Rattus norvegicus, UniProt P18901); assay: Binding affinity to dopamine D1 receptor in rat striatum by liquid scintillation counting method
Sequence of D(1A) dopamine receptor (P18901 whole entry): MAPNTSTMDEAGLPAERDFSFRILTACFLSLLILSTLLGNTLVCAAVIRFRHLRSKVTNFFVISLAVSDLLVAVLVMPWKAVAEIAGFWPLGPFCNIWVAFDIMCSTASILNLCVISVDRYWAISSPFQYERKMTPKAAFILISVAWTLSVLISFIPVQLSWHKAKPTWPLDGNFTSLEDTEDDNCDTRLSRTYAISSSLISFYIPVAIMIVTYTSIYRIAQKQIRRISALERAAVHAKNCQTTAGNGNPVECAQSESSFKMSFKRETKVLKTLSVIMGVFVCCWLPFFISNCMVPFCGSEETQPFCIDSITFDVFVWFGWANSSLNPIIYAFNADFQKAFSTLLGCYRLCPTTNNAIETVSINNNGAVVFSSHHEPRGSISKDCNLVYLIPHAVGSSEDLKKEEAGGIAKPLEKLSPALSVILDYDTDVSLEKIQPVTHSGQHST

D(2) dopamine receptor = D(2) dopamine receptor (Rattus norvegicus, UniProt P61169); assay: Displacement of [3H]-spiperone from dopamine D2 receptor in rat strriatum after 15 mins by liquid scintillation counting method
Sequence of D(2) dopamine receptor (P61169 whole entry): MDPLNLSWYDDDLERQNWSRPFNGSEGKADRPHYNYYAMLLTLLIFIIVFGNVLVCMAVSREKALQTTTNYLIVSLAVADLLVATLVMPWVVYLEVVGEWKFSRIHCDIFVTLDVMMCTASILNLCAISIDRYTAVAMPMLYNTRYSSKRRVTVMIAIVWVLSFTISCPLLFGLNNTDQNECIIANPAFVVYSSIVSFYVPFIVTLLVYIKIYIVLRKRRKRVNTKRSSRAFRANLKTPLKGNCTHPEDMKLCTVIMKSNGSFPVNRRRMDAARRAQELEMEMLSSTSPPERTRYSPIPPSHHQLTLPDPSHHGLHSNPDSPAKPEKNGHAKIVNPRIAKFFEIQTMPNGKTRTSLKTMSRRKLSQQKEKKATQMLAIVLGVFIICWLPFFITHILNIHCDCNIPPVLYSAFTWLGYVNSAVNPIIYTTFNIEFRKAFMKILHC

Mus musculus [8] = assay: Antinociceptive activity in CD1 mouse model of mechanical nociception assessed as effect on struggle response latency at 16 to 32 mg/kg, sc administered 30 mins before behavioral evaluation by paw pressure test; type: functional, organism-based; procedure, shortened: as §2
Mus musculus [9] = assay: Antinociceptive activity in CD1 mouse model of mechanical nociception assessed as increase in morphine-induced struggle response latency at 12 to 16 mg/kg, sc administered 30 mins before behavioral evaluation by paw pressure test; type: functional, organism-based; procedure, shortened: as §2
Plasma [10] = assay: Enzymatic stability of the compound in mouse plasma assessed observed rate constant; type: ADME, cell-free
Procedure, shortened: (§3)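 Hydrolysis was followed at 37 °C in rat, mouse or human plasma. Half-life (h) and observed rate constant (h⁻¹) were derived; means ± SD of three experiments.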

[11] = Aqueous solubility of the compound; type: physicochemical
Procedure, shortened: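 Water solubility (mg/mL) was measured experimentally; mean ± SD of three experiments.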

Homo sapiens = species: Homo sapiens; assay: Binding affinity to dopamine D4.2 receptor (unknown origin) by liquid scintillation counting method
[12] = Chemical stability of the compound at pH 7.4 assessed as half life; type: physicochemical; conditions: buffer
Procedure, shortened: (§4)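 Chemical stability was tested in vitro at 37 °C in aqueous buffer at pH 1.3 (non-enzymatic simulated gastric fluid) or pH 7.4. Half-life and k_obs were reported; means ± SD of three experiments.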

[13] = Enzymatic stability of the compound in mouse plasma assessed as half life; type: ADME, cell-free; procedure, shortened: as §3
[14] = biological target: D(3) dopamine receptor (Rattus norvegicus) (UniProt P19020); assay: Binding affinity to dopamine D3 receptor in rat olfactory tubercle by liquid scintillation counting method
Sequence of D(3) dopamine receptor (Rattus norvegicus) (P19020 whole entry): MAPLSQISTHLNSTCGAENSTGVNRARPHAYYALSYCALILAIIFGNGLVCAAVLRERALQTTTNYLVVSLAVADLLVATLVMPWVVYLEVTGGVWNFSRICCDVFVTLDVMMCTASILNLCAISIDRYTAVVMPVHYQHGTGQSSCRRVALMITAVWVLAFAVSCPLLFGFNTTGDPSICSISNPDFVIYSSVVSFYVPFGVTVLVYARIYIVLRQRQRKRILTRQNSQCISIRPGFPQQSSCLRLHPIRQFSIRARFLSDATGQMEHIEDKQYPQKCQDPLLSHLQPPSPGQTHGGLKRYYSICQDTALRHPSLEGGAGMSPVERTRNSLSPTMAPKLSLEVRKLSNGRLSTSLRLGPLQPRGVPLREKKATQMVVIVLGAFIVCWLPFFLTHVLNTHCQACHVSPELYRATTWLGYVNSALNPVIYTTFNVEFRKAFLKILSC

[15] = Chemical stability of the compound at pH 1.3 assessed as half life; type: physicochemical; conditions: buffer; procedure, shortened: as §4
Plasma [16] = assay: Enzymatic stability of the compound in rat plasma assessed observed rate constant; type: ADME, cell-free; procedure, shortened: as §3
[17] = biological target: 5-hydroxytryptamine receptor 2A (Rattus norvegicus) (UniProt P14842); assay: Binding affinity to 5-HT2A receptor in rat cortex by liquid scintillation counting method
Sequence of 5-hydroxytryptamine receptor 2A (Rattus norvegicus) (P14842 whole entry): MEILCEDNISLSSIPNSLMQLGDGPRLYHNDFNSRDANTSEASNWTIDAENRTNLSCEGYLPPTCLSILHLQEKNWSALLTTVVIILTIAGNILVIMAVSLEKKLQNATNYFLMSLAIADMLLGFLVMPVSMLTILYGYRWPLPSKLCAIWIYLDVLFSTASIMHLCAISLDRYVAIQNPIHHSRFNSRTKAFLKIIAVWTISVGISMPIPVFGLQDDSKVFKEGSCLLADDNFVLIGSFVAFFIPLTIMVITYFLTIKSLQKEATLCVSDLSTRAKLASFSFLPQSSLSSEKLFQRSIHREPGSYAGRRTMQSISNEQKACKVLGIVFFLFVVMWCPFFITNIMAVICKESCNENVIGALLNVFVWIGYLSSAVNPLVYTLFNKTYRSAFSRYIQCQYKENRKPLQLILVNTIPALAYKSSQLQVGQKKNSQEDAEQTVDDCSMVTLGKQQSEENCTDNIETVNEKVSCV

Mus musculus [18] = assay: Reversal of 8 mg/kg, sc BD-1063-induced potentiation of morphine-induced antinociceptive activity in CD1 mouse model of mechanical nociception by measuring struggle response latency at 32 mg/kg, sc administered 30 mins before behavioral evaluation by paw pressure test; type: functional, organism-based; procedure, shortened: as §2
[19] = Enzymatic stability of the compound in human plasma assessed as half life; type: ADME, cell-free; procedure, shortened: as §3
[20] = Chemical stability at pH 7.4 assessed as observed rate constant; type: physicochemical; conditions: buffer; procedure, shortened: as §4
[21] = Enzymatic stability of the compound in rat plasma assessed as half life; type: ADME, cell-free; procedure, shortened: as §3
[22] = biological target: T1, 5-hydroxytryptamine receptor 3A (Rattus norvegicus) (UniProt P35563); assay: Binding affinity to 5-HT3 receptor in rat cortex by liquid scintillation counting method
T1 sequence (whole entry): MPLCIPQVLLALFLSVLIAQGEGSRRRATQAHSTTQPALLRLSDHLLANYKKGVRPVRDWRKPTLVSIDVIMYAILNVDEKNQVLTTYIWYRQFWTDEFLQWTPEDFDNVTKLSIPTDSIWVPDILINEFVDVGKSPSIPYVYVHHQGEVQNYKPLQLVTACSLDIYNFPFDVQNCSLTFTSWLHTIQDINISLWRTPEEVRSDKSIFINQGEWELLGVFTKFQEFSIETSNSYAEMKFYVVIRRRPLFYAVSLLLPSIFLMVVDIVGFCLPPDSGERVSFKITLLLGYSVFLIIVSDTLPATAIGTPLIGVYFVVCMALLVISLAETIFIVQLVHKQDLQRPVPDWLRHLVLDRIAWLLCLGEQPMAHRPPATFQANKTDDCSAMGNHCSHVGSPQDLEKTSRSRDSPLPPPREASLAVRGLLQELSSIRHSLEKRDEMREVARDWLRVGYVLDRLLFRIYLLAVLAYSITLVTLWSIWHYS

[23] = biological target: Adrenergic receptor alpha-1 (Rattus norvegicus) (UniProt P15823+P23944+P43140); assay: Binding affinity to adrenergic alpha1 receptor in rat cortex by liquid scintillation counting method
Plasma [24] = assay: Enzymatic stability of the compound in human plasma assessed observed rate constant; type: ADME, cell-free; procedure, shortened: as §3
[25] = Chemical stability at pH 1.3 assessed as observed rate constant; type: physicochemical; conditions: buffer; procedure, shortened: as §4
Mus musculus [26] = assay: Antinociceptive activity in CD1 mouse model of mechanical nociception assessed as effect on struggle response latency at 8 mg/kg, sc administered 30 mins before behavioral evaluation by paw pressure test; type: functional, organism-based; procedure, shortened: as §2

SMILES	Ratio Ki (Cavia porcellus)	pKi [1]	pKi [5]	also measured
CC(C)OC(=O)[C@]1(c2ccccc2)C[C@H]1CN1CCC(O)(c2ccc(Cl)cc2)CC1	5	6.67	7.37	Activity (Mus musculus [2]): Active; Activity (Mus musculus [3]): Dose-dependent effect; Activity (Mus musculus [4]): inactive; Activity (Mus musculus [6]): inactive
CCCOC(=O)[C@@]1(c2ccccc2)C[C@@H]1CN1CCC(O)(c2ccc(Cl)cc2)CC1	13.2	6.77	7.89	
O=C(O)[C@@]1(c2ccccc2)C[C@@H]1CN1CCC(O)(c2ccc(Cl)cc2)CC1	1.5	6.19	6.35	
CCOC(=O)[C@@]1(c2ccccc2)C[C@@H]1CN1CCC(O)(c2ccc(Cl)cc2)CC1	25	5.89	7.28	
CCCN1CCC=C(c2cc(-c3ccc(C)cc3)no2)C1			8.37	
CCCOC(=O)[C@]1(c2ccccc2)C[C@@H]1CN1CCC(O)(c2ccc(Cl)cc2)CC1	10.4	6.84	7.85	
CN1CC[C@]23c4c5ccc(O)c4O[C@H]2[C@@H](O)C=C[C@H]3[C@H]1C5				Activity (Mus musculus [7]): inactive
COC(=O)[C@]1(c2ccccc2)C[C@H]1CN1CCC(O)(c2ccc(Cl)cc2)CC1	3.6	7.40	7.96	pKi (D(1A) dopamine receptor): < 5.00; pKi (D(2) dopamine receptor): 5.25
COC(=O)[C@@]1(c2ccccc2)C[C@@H]1CN1CCC(O)(c2ccc(Cl)cc2)CC1	1.1	6.85	6.89	pKi (D(1A) dopamine receptor): < 5.00; pKi (D(2) dopamine receptor): 5.30
CC(C)OC(=O)[C@@]1(c2ccccc2)C[C@H]1CN1CCC(O)(c2ccc(Cl)cc2)CC1	24.4	5.79	7.17	Activity (Mus musculus [8]): inactive; Activity (Mus musculus [2]): Active; Activity (Mus musculus [9]): Active; Activity (Mus musculus [4]): inactive
COC(=O)C1(c2ccccc2)CC1CN1CCC(O)(c2ccc(Cl)cc2)CC1 (single isomer, unassigned; (-))		7.63	8.25	pKi (D(1A) dopamine receptor): < 5.00; pKi (D(2) dopamine receptor): 6.42
COC(=O)C1(c2ccccc2)CC1CN1CCC(O)(c2ccc(Cl)cc2)CC1 (racemic)		7.21	7.84	pKi (D(1A) dopamine receptor): < 5.00; pKi (D(2) dopamine receptor): 5.28
CCOC(=O)[C@]1(c2ccccc2)C[C@@H]1CN1CCC(O)(c2ccc(Cl)cc2)CC1	42.2	7.24	8.87	
CCCOC(=O)[C@@]1(c2ccccc2)C[C@H]1CN1CCC(O)(c2ccc(Cl)cc2)CC1	8.8	6.54	7.48	
CCOC(=O)[C@]1(c2ccccc2)C[C@H]1CN1CCC(O)(c2ccc(Cl)cc2)CC1	2.4	6.97	7.35	
CCOC(=O)[C@@]1(c2ccccc2)C[C@H]1CN1CCC(O)(c2ccc(Cl)cc2)CC1	20.4	6.04	7.35	
CC(C)OC(=O)[C@@]1(c2ccccc2)C[C@@H]1CN1CCC(O)(c2ccc(Cl)cc2)CC1	> 250	5.74	8.15	K (Plasma [10]): 0.51 h⁻¹; solubility [11]: 3100 µg/mL (≈ 7.24 mM); Activity (Homo sapiens): inactive; half-life [12]: 91 h; Activity (Mus musculus [2]): inactive; half-life [13]: 1.14 h; Activity [14]: inactive; half-life [15]: 83.6 h; K (Plasma [16]): 3.26 h⁻¹; Activity [17]: inactive; Activity (Mus musculus [18]): Active; half-life [19]: 65.2 h; K [20]: 0.009 h⁻¹; half-life [21]: 0.38 h; Activity [22]: inactive; Activity [23]: inactive; K (Plasma [24]): 0.01 h⁻¹; K [25]: 0.009 h⁻¹
CC(C)OC(=O)[C@]1(c2ccccc2)C[C@@H]1CN1CCC(O)(c2ccc(Cl)cc2)CC1	10.5	6.68	7.70	Activity (Mus musculus [8]): inactive; Activity (Mus musculus [4]): inactive
CCCOC(=O)[C@]1(c2ccccc2)C[C@H]1CN1CCC(O)(c2ccc(Cl)cc2)CC1	6.1	7.14	7.92	
COC(=O)C1(c2ccccc2)CC1CN1CCC(O)(c2ccc(Cl)cc2)CC1 (single isomer, unassigned; (+)) [listing 1 of 2 here]	14.5			
COC(=O)C1(c2ccccc2)CC1CN1CCC(O)(c2ccc(Cl)cc2)CC1 (single isomer, unassigned; (+)) [listing 2 of 2 here]		7.66	8.82	pKi (D(1A) dopamine receptor): < 5.00; pKi (D(2) dopamine receptor): 5.49
O=C(CCCN1CCC(O)(c2ccc(Cl)cc2)CC1)c1ccc(F)cc1 [HALOPERIDOL]		7.80		
CN1CCN(CCc2ccc(Cl)c(Cl)c2)CC1				Activity (Mus musculus [26]): Active
